The results in this text go back to ChEMBL document CHEMBL2321858, “1,2,3,4,6-Penta-O-galloyl-β-D-glucopyranose inhibits angiogenesis via inhibition of capillary morphogenesis gene 2” (J Med Chem, 2013).

pIC50: −log10 of the molar value. Activity calls are given as the source filed them. The rule behind the calls is not given here.

The target in data set [1] is Anthrax toxin receptor 2 (Homo sapiens, UniProt P58335, C175A/R40C). The experiment in a line: Inhibition of CMG2 (40 to 217) C175A and R40C double mutant (unknown origin) interaction to full length PA E733C mutant expressed in Escherichia coli by FRET assay.
Anthrax toxin receptor 2, sequence (P58335 34-489 R40C/C175A limits assumed): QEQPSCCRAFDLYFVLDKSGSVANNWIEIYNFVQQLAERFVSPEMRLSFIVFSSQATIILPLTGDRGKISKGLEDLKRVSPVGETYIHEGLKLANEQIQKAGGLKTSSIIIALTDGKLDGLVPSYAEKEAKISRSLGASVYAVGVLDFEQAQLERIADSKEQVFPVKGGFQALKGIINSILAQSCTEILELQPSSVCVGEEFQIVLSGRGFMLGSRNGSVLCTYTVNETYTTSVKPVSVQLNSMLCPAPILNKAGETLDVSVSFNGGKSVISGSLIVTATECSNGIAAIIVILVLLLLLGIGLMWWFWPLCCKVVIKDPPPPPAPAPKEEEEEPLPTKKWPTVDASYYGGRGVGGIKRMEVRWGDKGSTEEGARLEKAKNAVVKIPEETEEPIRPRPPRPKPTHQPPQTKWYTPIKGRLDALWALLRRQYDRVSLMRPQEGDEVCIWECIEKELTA
Data set [2] in a line: Cmax in C57BL/6J mouse at 20 mg/kg, ip after 6 to 24 hrs. Format: ADME, organism-based. On the set-up: dose 20 mg/kg, route intraperitoneal. To be noted: in vivo.
Data set [3] relates to Mus musculus. The experiment in a line: Toxicity in C57BL/6J mouse assessed as behavioral abnormalities at 20 mg/kg, po or 10 mg/kg, ip measured on day 5. Format: organism-based. As to conditions: in vivo.
Data set [4] concerns Mus musculus. Description: Toxicity in C57BL/6J mouse assessed as hunched posture at 20 mg/kg, po or 10 mg/kg, ip measured on day 5. To be noted: in vivo. The class given is organism-based.
Data set [5] relates to Mus musculus. Description: Toxicity in C57BL/6J mouse assessed as weight loss at 20 mg/kg, po or 10 mg/kg, ip measured on day 5. To be noted: in vivo. Format: organism-based.
Data set [6] relates to Mus musculus. Description: Antiangiogenic activity in C57BL/6J mouse assessed as bFGF-induced angiogenesis at 20 mg/kg, po or 10 mg/kg, ip measured on day 5 by corneal micropocket assay. Format: functional, organism-based. To be noted: Cornea. Summed up: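 bFGF pellet (80 ng) implanted in cornea; groups of five mice dosed daily from implantation day, either 20 mg/kg by oral gavage in 5% ethanol or 10 mg/kg/day IP in 2.5% DMSO/5% Cremaphor EL/5% Tween-80/7.5% N-methyl-2-pyrrolidone/0.9% NaCl; vehicle-only controls. Vascular response area measured by slit lamp on postoperative day 5, typically 10 eyes per group.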

Data set [7] can be described thus: Cytotoxicity against HMVEC at 1 to 30 uM after 24 to 72 hrs by fluorescence assay. To be noted: human. Summed up:
(§1)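 HMVEC-d (EGM-2, before passage 7) seeded at 2000 cells/well, medium swapped after attachment for EGM-2 ± compound; grown 1 or 3 days, then quantified by Cyquant fluorescence. Fold-proliferation = experimental readout / day-0 ethanol-fixed wells; normalized to untreated wells. Four independent experiments, n=4 wells each; t-test with Bonferroni correction.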

The nature of data set [8]: Cytostatic toxicity against HMVEC at 1 to 30 uM after 24 to 72 hrs by fluorescence assay. To be noted: human. Summed up: as §1
The nature of data set [9]: Antiangiogenic activity in HMVEC assessed as inhibition of endothelial cell migration after 4 hrs by stereomicroscopic analysis. The class given is functional, cell-based. As to conditions: Homo sapiens. Summed up:
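HMVEC-d (EGM-2, used before passage 7) resuspended in EBM with 0.1% BSA, 20,000 cells on fibronectin-coated 8.0 μm-pore polycarbonate transwells; migration toward full (5%) serum media ± compound for 4 h. Non-migrated cells swabbed off, membranes fixed and Diff-Quick stained. Data normalized to untreated control; two independent experiments, n=3 each; IC50 from binding isotherm fit.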

As a reminder, the pIC50 is the IC50 on a negative log10 scale, so that one unit is a factor of ten. For the compound `Oc1cc(O)c2c(c1)O[C@H](c1ccc(O)c(O)c1)[C@H](O)C2` [(-)-EPICATECHIN], in [1], the pIC50 is less than 3.52.

With `O=C(O)/C=C/c1ccc(O)c(O)c1` [CAFFEIC ACID], the pIC50 in [1] is less than 3.52.

In [1], `COc1cc(/C=C/C(=O)CC(=O)/C=C/c2ccc(O)c(OC)c2)ccc1O` [CURCUMIN] gave a pIC50 of less than 3.52.

`O=C(O)CCc1ccc(O)c(O)c1` [DIHYDROCAFFEIC ACID] gave a pIC50 in data set [1] of less than 3.52.

`NCCc1ccc(O)c(O)c1` [DOPAMINE] had a pIC50 in [1] of less than 3.52.

In turn, `Oc1cc(O)c2c(c1)O[C@H](c1cc(O)c(O)c(O)c1)[C@H](O)C2` [EPIGALLOCATECHIN] had a pIC50 in [1] of less than 3.52.

The compound `COC(=O)c1cc(O)c(O)c(O)c1` [GALLIC ACID METHYL ESTER] gave a pIC50 in data set [1] of less than 3.52.

The compound `O=C(O)c1cc(O)c(O)c(O)c1` [GALLIC ACID] showed a pIC50 in [1] of less than 3.52.

For the compound `COC(=O)c1ccc(O)c(O)c1` [METHYL PROTOCATECHUATE], the pIC50 in data set [1] was less than 3.52.

`O=c1c(O)c(-c2cc(O)c(O)c(O)c2)oc2cc(O)cc(O)c12` [MYRICETIN]: the pIC50 in data set [1] was less than 3.52.

The term Cmax denotes the peak of the concentration-time curve. For the compound `O=C(OC[C@H]1O[C@@H](OC(=O)c2cc(O)c(O)c(O)c2)[C@H](OC(=O)c2cc(O)c(O)c(O)c2)[C@@H](OC(=O)c2cc(O)c(O)c(O)c2)[C@@H]1OC(=O)c1cc(O)c(O)c(O)c1)c1cc(O)c(O)c(O)c1` [PENTAGALLOYL GLUCOSE], in data set [2], the Cmax is less than 1000 nM. Also, the Activity entry in data set [3], in data set [4], in [5], in data set [7] and in data set [8] was “Non-toxic” in each case. Also, the inhibition entry in data set [6] was “Active”. For the same compound, the pIC50 in data set [9] was 6.09; in data set [1], 6.52.

`CCCOC(=O)c1cc(O)c(O)c(O)c1` [PROPYL GALLATE] had a pIC50 in data set [1] of less than 3.52.

In data set [1], `O=C(O)c1ccc(O)c(O)c1` [PROTOCATECHUIC ACID] showed a pIC50 of less than 3.52.

Consider `O=c1c(O)c(-c2ccc(O)c(O)c2)oc2cc(O)cc(O)c12` [QUERCETIN], for which the negative logarithm of the IC50 (pIC50) in data set [1] is less than 3.52.

For `O=C(OC[C@H]1O[C@@H](OC(=O)c2cc(O)c(O)c(OC(=O)c3cc(O)c(O)c(O)c3)c2)[C@H](OC(=O)c2cc(O)c(O)c(OC(=O)c3cc(O)c(O)c(O)c3)c2)[C@@H](OC(=O)c2cc(O)c(O)c(OC(=O)c3cc(O)c(O)c(O)c3)c2)[C@@H]1OC(=O)c1cc(O)c(O)c(OC(=O)c2cc(O)c(O)c(O)c2)c1)c1cc(O)c(O)c(OC(=O)c2cc(O)c(O)c(O)c2)c1` [TANNIC ACID], the pIC50 in data set [1] was less than 3.52.

In [1], `COc1cc(C(=O)O)ccc1O` [VANILLIC ACID] gave a pIC50 of less than 3.52.
